According to ChEMBL document CHEMBL1153179, “Optimization of orally bioavailable alkyl amine renin inhibitors” (Bioorg Med Chem Lett, 2010):
Activity calls are given as the source filed them. The rule behind the calls is not given here.

Tests used:
[1] = molecular target: T1, Renin (Homo sapiens, UniProt P00797); assay: Inhibition of trypsin-activated human recombinant renin
T1 sequence (P00797 whole entry): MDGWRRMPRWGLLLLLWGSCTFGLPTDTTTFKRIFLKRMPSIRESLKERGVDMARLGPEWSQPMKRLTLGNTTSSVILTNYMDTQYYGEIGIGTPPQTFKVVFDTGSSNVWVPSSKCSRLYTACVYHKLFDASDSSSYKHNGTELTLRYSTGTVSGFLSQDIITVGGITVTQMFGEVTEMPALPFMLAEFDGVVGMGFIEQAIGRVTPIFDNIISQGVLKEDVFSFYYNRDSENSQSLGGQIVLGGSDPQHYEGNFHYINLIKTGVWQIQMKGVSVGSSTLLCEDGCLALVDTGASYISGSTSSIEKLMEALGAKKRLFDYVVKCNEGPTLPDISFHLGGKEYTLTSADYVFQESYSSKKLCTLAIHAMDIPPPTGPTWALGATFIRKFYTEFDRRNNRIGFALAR

[2] = molecular target: T1, Renin; assay: Inhibition of human recombinant renin assessed as decrease in plasma renin activity by competitive radioimmunoassay in presence of human plasma
[3] = AUC (0 to t) in rat at 10 mg/kg, po; assay type: ADME, organism-based, Plasma; set-up: dose 10 mg/kg, route oral; details: plasma
[4] = Half life in rat at 10 mg/kg, po; assay type: ADME, organism-based; set-up: dose 10 mg/kg, route oral; details: in vivo
[5] = Clearance in cynomolgus monkey at 1 mg/kg, iv; assay type: ADME, organism-based, Macaca fascicularis; set-up: dose 1 mg/kg, route intravenous; details: in vivo
[6] = Cmax in cynomolgus monkey at 2 mg/kg, po; assay type: ADME, organism-based, Macaca fascicularis; set-up: dose 2 mg/kg, route oral; details: in vivo
[7] = Tmax in cynomolgus monkey at 2 mg/kg, po; assay type: ADME, organism-based, Macaca fascicularis; set-up: dose 2 mg/kg, route oral; details: in vivo
[8] = Oral bioavailability in cynomolgus monkey at 2 mg/kg; assay type: ADME, organism-based, Macaca fascicularis; details: in vivo
[9] = system: Rattus norvegicus; assay: Reduction in mean blood pressure in double transgenic rat model of hypertension at 10 mg/kg, po after 24 hrs; assay type: functional, organism-based; set-up: dose 10 mg/kg
In short: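 Double transgenic rats expressing human renin and human angiotensinogen (dTGR) given a single 10 mg/kg oral dose; mean arterial pressure followed over 24 h against vehicle-treated animals, with statistical significance assessed.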

[10] = AUC (0 to t) in cynomolgus monkey at 2 mg/kg, po; assay type: ADME, organism-based, Macaca fascicularis; set-up: dose 2 mg/kg, route oral; details: plasma
[11] = Half life in cynomolgus monkey at 2 mg/kg, po; assay type: ADME, organism-based, Macaca fascicularis; set-up: dose 2 mg/kg, route oral; details: in vivo
[12] = Cmax in rat at 10 mg/kg, po; assay type: ADME, organism-based; set-up: dose 10 mg/kg, route oral; details: in vivo
[13] = Tmax in rat at 10 mg/kg, po; assay type: ADME, organism-based; set-up: dose 10 mg/kg, route oral; details: in vivo
[14] = Clearance in rat at 2 mg/kg, iv; assay type: ADME, organism-based; set-up: dose 2 mg/kg, route intravenous; details: in vivo
[15] = Volume of distribution at steady state in rat at 10 mg/kg, po or 2 mg/kg, iv; assay type: ADME, organism-based; details: in vivo, read-out: Vdss
[16] = Oral bioavailability in rat at 10 mg/kg; assay type: ADME, organism-based; details: in vivo

IC50 [1]	IC50 [2]	Compound	further results
1.7 nM	6.2 nM	CNC[C@H](CC1CCCCC1)NC(=O)N1CCC[C@@H]([C@@H](OCCNC(=O)OC)c2cccc(F)c2F)C1	–
177 nM	–	CNC[C@H](CC1CCCCC1)NC(=O)N1CCC[C@@H]([C@@](O)(CCCNS(C)(=O)=O)c2cccc(Cl)c2)C1	–
1.5 nM	21 nM	CCC(=O)NCCC[C@@](O)(c1cccc(Cl)c1)[C@@H]1CCCN(C(=O)N[C@H](CNC)CC2CCCCC2)C1	–
2260 nM	–	CNC[C@H](CC1CCCCC1)NC(=O)N1CCC[C@@H]([C@@](O)(CCCNC(=O)N(C)C)c2cccc(Cl)c2)C1	–
0.48 nM	2.6 nM	COC(=O)NCCO[C@@H](c1cccc(Cl)c1)[C@@H]1CCCN(C(=O)N[C@H](CN)CC2CCCCC2)C1	Cmax [12]: 63 ng/mL; Tmax [13]: 4 h; AUC(0-t) [3]: 201 ng·h/mL; half-life [4]: 7.8 h; clearance [14]: 53 mL/min/kg; Vd [15]: 51 L/kg; bioavailability [16]: 7.2%

Further lines, the molecule ahead of its results:

Compound	IC50 [1]	IC50 [2]	further results
CNC[C@H](CC1CCCCC1)NC(=O)N1CCC[C@@H]([C@@](O)(CCCNC(=O)NC)c2cccc(Cl)c2)C1	46 nM	141 nM	–
CNC[C@H](CC1CCCCC1)NC(=O)N1CCC[C@@H]([C@@H](OCCNC(=O)OC)c2cccc(Cl)c2F)C1	0.61 nM	3.4 nM	–
CNC[C@H](CC1CCCCC1)NC(=O)N1CCC[C@@H]([C@@H](OCCNC(=O)OC)c2cccc(C)c2)C1	0.47 nM	4 nM	–
CNC[C@H](CC1CCCCC1)NC(=O)N1CCC[C@@H]([C@@H](OCCNC(=O)OC)c2ccc(F)c(F)c2)C1	2.5 nM	16.6 nM	–
COCCCOc1cc(C[C@@H](C[C@H](N)[C@@H](O)C[C@H](C(=O)NCC(C)(C)C(N)=O)C(C)C)C(C)C)ccc1OC	–	–	AUC(0-t) [3]: 21 ng·h/mL; half-life [4]: 13.5 h; clearance [5]: 2.5 mL/min/kg; Cmax [6]: 29.5 ng/mL; Tmax [7]: 1.3 h; bioavailability [8]: 1.4%; Activity [9]: Active; AUC(0-t) [10]: 154 ng·h/mL; half-life [11]: 9.8 h
CNC[C@H](CC1CCCCC1)NC(=O)N1CCC[C@@H]([C@@](O)(CCCNC(C)=O)c2cccc(Cl)c2)C1	–	16 nM	clearance [14]: 23 mL/min/kg; Vd [15]: 117 L/kg
CNC[C@H](CC1CCCCC1)NC(=O)N1CCC[C@@H]([C@@](O)(CCCNC(N)=O)c2cccc(Cl)c2)C1	31 nM	200 nM	–
CNC[C@H](CC1CCCCC1)NC(=O)N1CCC[C@@H]([C@@](O)(CCCNC(=O)C2CC2)c2cccc(Cl)c2)C1	17 nM	79 nM	–
CNC[C@H](CC1CCCCC1)NC(=O)N1CCC[C@@H]([C@@H](OCCNC(=O)OC)c2ccccc2)C1	1.17 nM	2.9 nM	–
